# Bioassay records from PubChem BioAssay.
# In the library only some 3.8% were active in any assay of this set; here they are far more common.
# RAM network inh: inhibitors of the yeast RAM network, primary screen, dse1pr::URA3 reporter, 5-FOA selection; S. cerevisiae dse1pr::URA3 reporter, 5-FOA growth OD615, 2 d; analog-sensitive cbk1-as2 kinase mutant strain; inhibition, % at 50 µM; hit rate 1.8% among 190,000; AID 868, 2007;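 active = inhibition above a set limit, 3 SD over mean compound inhibition, cut at about 8.4% in these data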;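 note: 0% = DMSO-only wells with no growth and 100% = 10 µM 1-NA-PP1 full growth; inhibition rescues growth on 5-FOA so higher OD means more RAM inhibition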
# sdo1 growth: growth rescue of sdo1-depleted yeast, primary screen, S. cerevisiae, bone marrow failure model | S. cerevisiae sdo1-depleted JHY4D growth rescue, OD600 30 h; stronger effect = higher value; pdr5 snq2 efflux-pump mutant strain | z-score at 10 µM | hit rate 0.21% among 140,000 | AID 817, 2007;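 active = z-score above 3 at both the 24 hr and the 30 hr optical density reads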;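 note: z-score against mean and SD of all compound wells on the same plate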
# Yeast life ext: compounds extending yeast replicative lifespan, primary screen, S. cerevisiae, OD615; S. cerevisiae growth with nicotinamide; deaD strain in restrictive glucose medium; inhibition of the nicotinamide effect, % at 10 µM; AID 775, 2007; hit rate 0.68% among 130,000;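 active = inhibition above a set limit, placed 3 SD over the median of all compounds, cut at about 26% in these data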;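 note: 0% = nicotinamide-treated wells and 100% = cells grown without nicotinamide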
#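 assay system = DeaD-strain S. cerevisiae | measured by = absorbance at 615 nm | probe or stimulus = nicotinamide 1.5 mM | buffer or medium = CSMM-D glucose medium, restrictive | times = 48 h at 30 °C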
# Measles CPE: compounds protecting cells from measles virus cytopathic effect, primary screen, measles RdRp inhibitor project, single point, MLSMR library, absorbance; protection (pct of control), % at 4 µM; AID 841, 2007; hit rate 1.5% among 140,000; Measles virus-infected cells, CPE protection; in the data active = protection mostly above about 24%, no sharp cut-off; inactive = mostly below about 26%
# Yeast growth inh: growth inhibitors of yeast BB579 in restrictive medium, primary screen, yeast lifespan-shortening project, S. cerevisiae; OD615, 48 h; inhibition, % at 10 µM; hit rate 0.51% among 140,000;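 active = inhibition above a set limit, 3 SD over the mean compound inhibition, cut at about 44% in these data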
#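 controls = amphotericin B 10 µg/mL, positive | assay system = DeaD yeast strain BB579 | schedule = 48 h compound exposure at 30 °C after 4 h preincubation | detection = OD615 turbidity measurement | medium = restrictive CSMM-D medium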
# * = called active by the depositor; x = not tested or not shown.
SMILES,RAM network inh,sdo1 growth,Yeast life ext,Measles CPE,Yeast growth inh
N=C(N)N1CCN(Cc2ccccc2)CC1,0,x,x,x,x
Cc1cc(NCCCN)nc(-c2ccccc2O)n1,0,-1.9,-28,10,-26
COc1cc(NC(=O)COC(=O)/C=C/c2ccc(OC)c(OC)c2)cc(OC)c1,3,x,x,x,x
Nc1c(-c2ccc(Cl)cc2)cnn1C1CCS(=O)(=O)C1 (centres undefined),-1,1.3,-4,5,-52
CC(=O)c1cccc(N(C(=O)c2ccco2)C(C(=O)NC2CCCC2)c2ccncc2)c1 (centres undefined),1,0.92,-5,6,-60
CNS(=O)(=O)c1cc(N(C)S(=O)(=O)c2ccc(C)cc2)c(C)cc1C,10*,x,x,x,x
COC(=O)c1sccc1NC(=O)CN(C)NS(=O)(=O)c1ccc(Cl)cc1,3,-1,-17,44*,3
O=C(CSc1nnc2scc(-c3ccccc3)n12)NCc1ccc2c(c1)OCO2,9.6*,-0.59,-5,2,-38
CCOC1=NN(c2ncc(C(F)(F)F)cc2Cl)C(=O)/C1=C/N(C)C,-1,x,x,x,x
c1ccc2nc3c(nc2c1)[nH]c1ccccc13,4,-0.84,x,12,77*
O=C(O)c1c[nH]c(=S)n1-c1ccc(F)cc1,1,-0.3,103*,6,-33
Cc1ccccc1C(=O)NNC(=S)NC(=O)c1ccccc1,1,-0.46,30*,11,27
O=C(O)CC/C(=C\c1ccc(N2CCOCC2)c([N+](=O)[O-])c1)c1nc2ccccc2s1,3,x,x,x,x
C=C(C)c1cccc(C(C)(C)NC(=O)Nc2cc(C)ccc2OC)c1,7,0.08,-20,60*,-38
CCc1nnc(NC(=O)Cc2ccc(Br)cc2)s1,-1,x,x,x,x
COc1ccc(CC(=O)NNC(=S)Nc2ccccc2)cc1Cl,-1,x,x,x,x
O=C(CSc1nnc(-c2cc3ccccc3cc2O)n1Cc1ccco1)c1ccc(F)cc1,8.4*,-0.7,5,18,-29
CCC(=O)Nc1nc2ccc(S(C)(=O)=O)cc2s1,1,2.2,x,52*,-4
C#CCn1c(S(=O)(=O)Cc2ccc(F)cc2)nc(-c2ccccc2)c1-c1ccccc1,5,-1.2,-1,52*,-38
Cc1cc(C(=O)NP(=O)(N2CCOCC2)N2CCOCC2)c(C)n1-c1ccc(Br)cc1,-1,2.3,-5,46*,-18
Cc1cccc(OCCCN2CCCCCC2)c1,0,-0.47,-14,8,-25
CCOC(=O)CN(C(=O)CSc1nnc2c(n1)[nH]c1c(C)cc(C)cc12)c1ccccc1,8.9*,-0.21,-8,29,-59
COc1ccccc1Nc1nc(N)nc(-c2oc3ccccc3c2C)n1,9.8*,-0.31,0,4,-56
COc1ccc(Cl)c(Cn2c(NCCCO)nc3c2c(=O)n(C)c(=O)n3C)c1,-1,1.2,-3,21,-6
CC(C)Nc1nc(NC(C)C)nc(SCCOC(=O)Nc2ccc(Cl)cc2Cl)n1,2,-0.49,-2,19,-13
SMILES,RAM network inh,sdo1 growth,Yeast life ext,Measles CPE,Yeast growth inh
CN(C)S(=O)(=O)Oc1ccsc1C(=O)Nc1ccc(Cl)c(Cl)c1,4,-1.1,-7,7,-19
O=C(O)C(Cc1ccccc1)N1C(=O)c2ccccc2C1=O (centres undefined),1,0.54,-6,4,6
CCNC(=S)N1CCC(NC(=O)C2CCCCC2)CC1,1,0.67,-11,2,-2
Cc1sc2nc(SCC(=O)C(C)(C)C)n(Cc3ccco3)c(=O)c2c1C,3,-0.41,-13,5,-49
COc1ccccc1Nc1nc(-c2sc(NC(=O)c3ccccc3)nc2C)cs1,1,-0.25,-27,7,-28
CC(C)CC(=O)NC1(C(F)(F)F)C(=O)N(CC(C)C)C2=C1C(=O)CC(C)(C)C2 (centres undefined),1,1.7,6,8,-25
C=CCOc1ccc(C2N3CC4(CC)CN2CC(CC)(C3)C4=O)cc1 (centres undefined),0,-0.8,7,6,-29
CCOC(=O)c1c(C)[nH]c(C)c1C(=O)CSc1nc2ccccc2c(=O)n1-c1ccccc1C,9.7*,-0.34,5,2,9
O=C(NCCNC(=O)c1cc(OCC(F)(F)F)ccc1OCC(F)(F)F)Nc1ccccc1,8.7*,-0.04,-7,30,-45
CC1Cc2cc(-c3csc(NC(=O)Cc4cccs4)n3)ccc2N1S(C)(=O)=O (centres undefined),7,-0.82,6,102*,-17
CCCCCNC(=O)C1CCC(Cn2c(=S)[nH]c3ccccc3c2=O)CC1 (centres undefined),3,x,x,x,x
